In the library only some 1.5% were active in any assay of this set; here they are far more common.
ZTA DNA inh: ZTA (EBV) inhibition in EBNA-1 counter-screen | P03206 | ZTA-DNA binding, fluorescence polarization | inhibition, % at 11 µM | 320,000 compounds, 0.15% hits | AID 2234; in the data active means inhibition above about 33%
CSN inh: inhibitors of CSN-mediated cullin deneddylation, primary screen, biochemical, fluorescence polarization, uHTS. COP9 signalosome complex subunit 5 (Homo sapiens), Q92905. Purified CSN, SCF-Nedd8-OG deneddylation. inhibition, % at 12.5 µM. 360,000 compounds, 0.38% hits. AID 651999, 2013;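 active means pattern-corrected inhibition above about 35%, with an unprinted fluorescence ratio check between 0.5 and 1.5, limit read from the data, passing the limit was not always enough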;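 further: 0% = enzyme with substrate and 100% = substrate without enzyme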
Target sequence (Q92905 whole entry, looked up, one chain of several): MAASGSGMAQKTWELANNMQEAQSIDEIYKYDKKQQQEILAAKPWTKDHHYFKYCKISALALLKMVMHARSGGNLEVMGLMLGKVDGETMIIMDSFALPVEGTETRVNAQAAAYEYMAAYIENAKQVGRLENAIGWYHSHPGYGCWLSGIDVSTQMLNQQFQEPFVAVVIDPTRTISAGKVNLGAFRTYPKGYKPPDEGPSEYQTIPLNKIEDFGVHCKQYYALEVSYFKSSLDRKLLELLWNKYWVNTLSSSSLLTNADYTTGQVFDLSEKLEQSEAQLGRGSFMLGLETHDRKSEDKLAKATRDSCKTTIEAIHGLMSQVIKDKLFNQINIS
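Assay system: HEK293T-derived human Csn5 enzyme; quantity: 0.24 nM enzyme; medium: Tris/NaCl/DTT buffer, pH 7.5; also added: substrate SCFSkp2-Nedd8OG, 10 nM; doses: 12.5 µM compound; schedule: 90 min reaction at room temperature; signal: FP; read-out: % inhibition of substrate cleavage by Csn5; benchmarks: substrate-only high control, full reaction low control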
EBNA-1 inhibitor: EBNA-1 DNA-binding inhibitors, primary screen, biochemical, fluorescence polarization. inhibition, % at 14.8 µM. 300,000 compounds, 0.34% hits. AID 1950, 2009; in the data active means inhibition above about 28%
LANA-H2B inh: blockers of LANA interaction with H2A/H2B – biochemical, FP readout, HTS, primary screen. Protein LANA1 (Human herpesvirus 8 type P (isolate GK18)), Q9QR71. cell-free LANA-H2A/H2B peptide, fluorescence polarization. inhibition, % (concentration not given with the values). 320,000 compounds, 0.6% hits. AID 2629, 2010; in the data active means inhibition mostly above about 10%, no sharp cut-off; inactive means mostly below about 6.7%
HNF4A DNA FP: change in binding of human HNF4A to DNA, primary screen, biochemical, fluorescence polarization, FITC-DNA. Hepatocyte nuclear factor 4-alpha (Homo sapiens), P41235. 1 h. activity change, % at 10 µM. 360,000 compounds, 0.3% hits. AID 1224865, 2016; in the data active means activity change above about 30%, passing the limit was not always enough
A1 inh: caspase 3/7 activation in MEF A1-2A-BIM cells, primary screen, A1 inhibitor project, cell-based, luminescence, HTS; Caspase-Glo 3/7 luminescence, 3 h; percent of clofoctol response, vehicle zero; 330,000 compounds, 0.066% hits; caspase activation, % (test concentration not listed);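 active means over half of replicate activation scores above 10%, or exactly half above 10 with the replicate mean above 10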
* hit, by the source's call; x = no result shown; + = active, no number.

SMILES	ZTA DNA inh	CSN inh	EBNA-1 inhibitor	LANA-H2B inh	HNF4A DNA FP	A1 inh
OCCCNCc1ccc(N(c2ccccc2)c2ccccc2)cc1	-1	-3	-3	-1	0	1
Cc1cc(C)c2cc(CN(Cc3ccco3)C(=S)NCC3CCCO3)c(=O)[nH]c2c1 (stereo not drawn)	-33	5	-7	20*	6	0
COc1ccc(NC(=O)CCn2c(=S)[nH]c3ccccc3c2=O)cc1Cl	x	15	x	x	42*	x
O=C(CN1CCN(C(=O)CNC(=O)c2ccc(-c3ccccc3)cc2)CC1)Nc1ccccc1Cl	x	1	x	x	9	x
C[C@H](NC(N)=O)C(=O)Nc1ccc(OCc2ccccc2)cc1	6	8	4	12*	2	1
N#CC(C#N)=c1ccc2c(c1)NC1(CCCCC1)N=2	40*	-6	38*	-5	1	-1
COc1ccccc1CNC(=O)CCC(=O)Nc1nnc(C(C)C)s1	8	6	-6	20*	0	x
O=C(Nc1ncccn1)c1ccc([N+](=O)[O-])o1	11	64*	16	-19	78*	1
CCN1C(=O)/C(=C\N2CCCc3ccccc32)SC1=S	17	0	8	4	1	0
COc1cccc(/C=C2\SC(=S)N(CC(=O)N(C)C3CCS(=O)(=O)C3)C2=O)c1 (stereo not drawn)	-6	-2	-17	-2	0	0
CC(=O)N1N=C(c2cccc(NS(C)(=O)=O)c2)CC1c1ccc2c(c1)OCO2 (stereo not drawn)	3	-4	-7	-2	-1	0
CCOc1ccccc1N(C)S(=O)(=O)c1ccc2[nH]cc(C(=O)N(CCOC)CCOC)c(=O)c2c1	-3	1	1	3	3	-1
COc1ccc(C(=O)/C=C/Nc2ccc([N+](=O)[O-])cc2C)cc1OC	0	46*	6	6	37*	-2
COc1ccc(C(=O)C2CCCN(C(=O)/C=C/c3ccccn3)C2)c(C)c1 (stereo not drawn)	-8	-1	13	-5	-2	1
CN(C(=O)CN1C(=O)S/C(=C\c2ccccc2)C1=O)C1CCS(=O)(=O)C1 (stereo not drawn)	0	-5	-11	2	1	0
Cc1[nH]c2ccc(C(=O)N3CCN(c4ccccn4)CC3)cc2c1C	15	-4	4	-1	103*	0
CN(C)c1ccc(/C=C/c2ccc3c4ccccc4ccc3[n+]2-c2ccccc2)cc1	x	57*	x	x	28	x
CCOC(=O)CSc1nnc(CSc2nc3sc4c(c3c(=O)[nH]2)CCCC4)n1-c1ccccc1	-24	-10	0	2	34*	0
CCCCOn1c(C)c(C(C)=O)c2c3no[n+]([O-])c3ccc21	3	-4	-5	13*	4	0
CCOC(=O)C1CCN(c2ncnc3c2cnn3C)CC1	-7	-2	-13	0	101*	2
COc1ccc(/C=N/NC(=O)c2cc(=O)[nH]c3ccccc23)cc1OC	12	-13	9	-3	-4	0
CC[C@@]1(C(=O)OC)N[C@H](CN(C)C(=O)Nc2ccc(OC)cc2)[C@@H]2C(=O)N(Cc3ccccc3)C(=O)[C@@H]21	x	2	x	+	-2	-1
CCCn1c(=S)[nH]c2cc(C(=O)N3CCN(c4ccccc4)CC3)ccc2c1=O	x	2	x	x	1	x
COc1ccc(OC)c(CC(=O)Nc2ccc3c(c2)c(=O)n(C)n3Cc2cccc(C(F)(F)F)c2)c1	x	2	x	x	-1	x
Cc1ccc(C(=O)N2[C@@H]3CN(C)C(=O)[C@@]2(Cc2ccccc2)[C@H]2C(=O)N(Cc4ccccc4)C(=O)[C@@H]32)cc1	x	0	x	x	0	x
COCCCn1c(=O)c2sccc2n(Cc2ccc(C)cc2)c1=O	-23	3	2	3	0	-1
CCN(CC)C(=O)c1ccc(NS(=O)(=O)c2ccccc2)cc1	1	0	6	7	-3	0
Nc1nc(-c2ccccc2)c(CC(=O)O)s1	x	24	x	x	7	x
